Experiments:
[1] = system: Staphylococcus aureus; assay: Antimicrobial activity against Staphylococcus aureus by CLSI method; assay type: functional; settings: for MIC50 / MIC: Staphylococcus aureus; for MIC: read-out: MIC100
[2] = system: Bacillus subtilis; assay: Antimicrobial activity against Bacillus subtilis by CLSI method; assay type: functional; settings: for MIC50 / MIC: Bacillus subtilis; for MIC: read-out: MIC100
[3] = system: Escherichia coli; assay: Antimicrobial activity against Escherichia coli JM107 by CLSI method; assay type: functional; settings: for MIC50 / MIC: Escherichia coli, JM107; for MIC: read-out: MIC100
[4] = system: Salmonella typhimurium; assay: Antimicrobial activity against Salmonella enterica LT2 ATCC 700720 by CLSI method; assay type: functional, Salmonella enterica subsp. enterica serovar Typhimurium; settings: for MIC50 / MIC: Salmonella enterica, LT2 ATCC 700720; for MIC: read-out: MIC100
[5] = system: MRC5; assay: Cytotoxicity against human MRC5 cells assessed as reduction in cell viability at 0.5 to 25 ug/ml after 24 hrs by MTT assay; assay type: cell-based; settings: mrc5, 24 h
In short: (§1)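 MTT colorimetric viability test; human embryonic lung MRC5 cells or human lung cancer Calu-1 cells exposed 24 h to compound over 0.5–50 µg/ml; DMSO vehicle up to 0.4% v/v. Two or three independent experiments, each in triplicate, reported as mean ± SD.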

[6] = system: MRC5; assay: Cytotoxicity against human MRC5 cells assessed as reduction in cell viability at 25 ug/ml after 24 hrs by MTT assay; assay type: cell-based; settings: mrc5, 24 h; in short: as §1
[7] = system: Calu-1; assay: Cytotoxicity against human Calu1 cells assessed as reduction in cell viability at 50 ug/ml after 24 hrs by MTT assay; assay type: cell-based; settings: calu-1, 24 h; in short: as §1

SMILES	MLD [1]	MIC50 [1] [µg/mL]	MIC [1] [µg/mL]	MLD [2]	MIC50 [2] [µg/mL]	MIC [2] [µg/mL]	MLD [3] [µg/mL]	MIC50 [3] [µg/mL]	MIC [3] [µg/mL]	MLD [4]	MIC50 [4] [µg/mL]	MIC [4] [µg/mL]	Activity [5]	Activity [6] [%]	Activity [7]
COc1ccc(N2C(=O)C(CC(=O)N[C@@H]3C(=O)N4C(C(=O)[O-])=C(COC(C)=O)CS[C@H]34)C2c2ccc(Cl)cc2)cc1.[Na+] (mixture of isomers)	>32 µg/mL	4 to 8	32	>256 µg/mL	< 4	32	>256	> 256	> 256	>256 µg/mL	> 256	> 256	Non-Toxic	–	–
CC(=O)OCC1=C(C(=O)[O-])N2C(=O)[C@@H](NC(=O)CC3C(=O)N(c4ccc(C)c(C)c4)C3c3ccccc3)[C@H]2SC1.[Na+] (mixture of isomers)	>16 µg/mL	> 1	4 to 8	>=3.5 ug ml-1	< 0.25	3.5	>256	> 256	> 256	>256 µg/mL	> 256	> 256	–	20	–
CC(=O)OCC1=C(C(=O)[O-])N2C(=O)[C@@H](NC(=O)CCCCCC3C(=O)N(c4ccccc4)C3c3ccccc3)[C@H]2SC1.[Na+] (mixture of isomers)	>4 µg/mL	1.5 to 2	3.5 to 4	>32 µg/mL	< 0.25	0.5	>256	> 256	> 256	>256 µg/mL	> 256	> 256	Non-Toxic	–	Toxic
CC(=O)OCC1=C(C(=O)[O-])N2C(=O)[C@@H](NC(=O)CC3C(=O)N(c4ccccc4)C3c3ccccc3)[C@H]2SC1.[Na+] (mixture of isomers)	>3 µg/mL	0.75	2.5	>2.5 µg/mL	< 0.25	2.5	>256	> 256	> 256	>256 µg/mL	> 256	> 256	–	–	–
COc1ccc(N2C(=O)C(CCCCCC(=O)N[C@@H]3C(=O)N4C(C(=O)[O-])=C(COC(C)=O)CS[C@H]34)C2c2ccccc2)cc1.[Na+] (mixture of isomers)	>=1.75 - 2 ug ml-1	0.75	1.75	>=0.75 ug ml-1	< 0.12	0.25 to 0.35	>256	> 256	> 256	>256 µg/mL	> 256	> 256	Non-Toxic	–	–
CC(=O)OCC1=C(C(=O)[O-])N2C(=O)[C@@H](NC(=O)CCC3C(=O)N(c4ccc(C)c(C)c4)C3c3ccccc3)[C@H]2SC1.[Na+] (mixture of isomers)	>16 µg/mL	1	4 to 6	64 µg/mL	≤ 1	2	>256	> 256	> 256	>256 µg/mL	> 256	> 256	Non-Toxic	–	–
CC(=O)OCC1=C(C(=O)[O-])N2C(=O)[C@@H](NC(=O)CCC3C(=O)N(c4ccccc4)C3c3ccccc3)[C@H]2SC1.[Na+] (mixture of isomers)	>=3 ug ml-1	0.25 to 0.5	2.5	>32 µg/mL	< 0.25	1	>256	> 256	> 256	>256 µg/mL	> 256	> 256	Non-Toxic	–	Toxic
CO/N=C(\C(=O)N[C@@H]1C(=O)N2C(C(=O)O)=C(CSc3nc(=O)c(=O)[nH]n3C)CS[C@H]12)c1csc(N)n1.[Na+]	>7 µg/mL	2 to 4	5.5	>=1 ug ml-1	< 0.25	0.75	>1	< 0.25	0.25	>=2 ug ml-1	< 0.25	0.25	–	–	–
CC(=O)OCC1=C(C(=O)[O-])N2C(=O)[C@@H](NC(=O)CCCCCCCC3C(=O)N(c4ccccc4)C3c3ccccc3)[C@H]2SC1.[Na+] (mixture of isomers)	>=1 ug ml-1	< 0.25	1	>16 µg/mL	< 0.25	0.75	>256	> 256	> 256	>256 µg/mL	> 256	> 256	–	–	–
COc1ccc(N2C(=O)C(CC(=O)N[C@@H]3C(=O)N4C(C(=O)[O-])=C(COC(C)=O)CS[C@H]34)C2c2ccc([N+](=O)[O-])cc2)cc1.[Na+] (mixture of isomers)	>32 µg/mL	4 to 8	32	>256 µg/mL	8	32	>256	> 256	> 256	>256 µg/mL	> 256	> 256	Non-Toxic	–	–
COc1ccc(N2C(=O)C(CC(=O)N[C@@H]3C(=O)N4C(C(=O)[O-])=C(COC(C)=O)CS[C@H]34)C2c2ccccc2)cc1.[Na+] (mixture of isomers)	>1.5 µg/mL	< 0.25	1.5	>=128 ug ml-1	< 0.25	0.75	>256	> 256	> 256	>256 µg/mL	> 256	> 256	Non-Toxic	–	–
COc1ccc(N2C(=O)C(CCCCCCCC(=O)N[C@@H]3C(=O)N4C(C(=O)[O-])=C(COC(C)=O)CS[C@H]34)C2c2ccccc2)cc1.[Na+] (mixture of isomers)	0.25 µg/mL	> 0.12	< 0.25	>=2 - 4 ug ml-1	< 0.12	0.25	>256	> 256	> 256	>256 µg/mL	> 256	> 256	–	20	–

From ChEMBL document CHEMBL4616606, “New compounds for a good old class: Synthesis of two Β-lactam bearing cephalosporins and their evaluation with a multidisciplinary approach” (Bioorg Med Chem, 2020)
